Experimental data from different studies.
Compare with care: the assays were run in different laboratories.
Target: Serine/threonine-protein kinase PAK 5 (PAK5, Homo sapiens, UniProt Q9P286)

Cn1cc(-c2cc(F)cc(N3CCn4c(cc5c4CCCC5)C3=O)c2CO)cc(Nc2ccc(N3CCN(C4COC4)CC3)cn2)c1=O
inhibition (enzyme activity; inhibitor; 0.1 µM): 10%

COc1cc(Nc2ncc(F)c(Nc3ccc4c(n3)NC(=O)C(C)(C)O4)n2)cc(OC)c1OC
inhibition (binding; 10 µM): 100%

N#CC1(c2ccccn2)CCN(Cc2cc(C(=O)O)c(=O)n3ccccc23)CC1
remaining binding (cell-free assay; competition with immobilised ligand; 1 µM): 96%

Cc1nn(C)cc1-c1nc2c(N3CCN(Cc4ccc(Cl)cc4)CC3)c(Cl)cnc2[nH]1
remaining binding (binding; competition with immobilised ligand; 1 µM): 83%

C#Cc1n[nH]c2c(-c3cn(C(C)c4ccccn4)c(=O)[nH]c3=O)cc(F)cc12 (stereo not shown)
inhibition (enzyme activity; inhibitor; 1 µM): -3.8%

COc1ncccc1-c1cnn2ccc(N3CCN(C(=O)OC(C)C)CC3)nc12
remaining binding (binding; competition with immobilised ligand; 1 µM): 100%

O=c1[nH]c2ccccc2n1C1CCN(Cc2ccc(-c3[nH]c4cc5ncnc5cc4nc3-c3ccccc3)cc2)CC1
remaining signal (cell-free assay; 0.5 µM): 110%

Nc1ncc(-c2nc(N3CCOCC3)nc(N3CCOCC3)n2)c(C(F)F)n1
remaining binding (binding; competition with immobilised ligand; 10 µM): 52%

Cn1cc(-c2cccc(N3CCc4c(sc5c4CC(C)(C)C5)C3=O)c2CO)cc(Nc2ccncn2)c1=O
inhibition (enzyme activity; inhibitor; 1 µM): 4%

Cn1cncc1[C@@](O)(COc1ccc(C#N)cc1-c1ccc(OC(F)(F)F)cc1)c1ccc(C#N)cc1
remaining binding (cell-free assay; competition with immobilised ligand; 1 µM): 100%
